These results are taken from ChEMBL document CHEMBL1130120, “N-arylpiperazinyl-N'-propylamino derivatives of heteroaryl amides as functional uroselective alpha 1-adrenoceptor antagonists” (J Med Chem, 1997).

In experiment [1] the target is T1, Alpha-1D adrenergic receptor (Rattus norvegicus, UniProt P23944).
T1 sequence (P23944 whole entry): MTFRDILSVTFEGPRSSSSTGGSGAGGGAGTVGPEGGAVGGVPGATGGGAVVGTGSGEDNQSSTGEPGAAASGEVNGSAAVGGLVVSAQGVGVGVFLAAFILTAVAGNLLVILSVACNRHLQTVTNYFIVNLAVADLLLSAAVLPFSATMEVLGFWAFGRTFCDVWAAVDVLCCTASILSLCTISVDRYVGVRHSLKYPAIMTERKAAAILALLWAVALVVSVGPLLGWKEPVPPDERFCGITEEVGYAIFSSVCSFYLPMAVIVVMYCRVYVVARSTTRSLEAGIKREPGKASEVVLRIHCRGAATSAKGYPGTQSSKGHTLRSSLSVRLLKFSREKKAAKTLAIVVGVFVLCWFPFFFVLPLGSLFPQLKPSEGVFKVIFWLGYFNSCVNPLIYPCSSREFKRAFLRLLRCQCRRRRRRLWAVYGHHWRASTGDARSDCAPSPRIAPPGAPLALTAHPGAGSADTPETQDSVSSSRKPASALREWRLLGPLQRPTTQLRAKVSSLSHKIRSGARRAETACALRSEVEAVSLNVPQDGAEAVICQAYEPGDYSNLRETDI
The experiment can be described thus: Antagonistic activity against rat aorta for affinity estimates representative of the Alpha-1D adrenergic receptor. In kind it is functional, tissue-based. Conditions: read-out: pA2 (converted). In outline: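 Isolated smooth-muscle tissue with cumulative norepinephrine concentration–effect curves (rat aorta, human lower urinary tract). Affinity obtained by full Schild regression for some antagonists. […] Competitive, reversible interaction at a single subtype assumed.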

Experiment [2] concerns the target T2, Alpha-1A adrenergic receptor (Oryctolagus cuniculus, UniProt O02824).
T2 sequence (O02824 whole entry): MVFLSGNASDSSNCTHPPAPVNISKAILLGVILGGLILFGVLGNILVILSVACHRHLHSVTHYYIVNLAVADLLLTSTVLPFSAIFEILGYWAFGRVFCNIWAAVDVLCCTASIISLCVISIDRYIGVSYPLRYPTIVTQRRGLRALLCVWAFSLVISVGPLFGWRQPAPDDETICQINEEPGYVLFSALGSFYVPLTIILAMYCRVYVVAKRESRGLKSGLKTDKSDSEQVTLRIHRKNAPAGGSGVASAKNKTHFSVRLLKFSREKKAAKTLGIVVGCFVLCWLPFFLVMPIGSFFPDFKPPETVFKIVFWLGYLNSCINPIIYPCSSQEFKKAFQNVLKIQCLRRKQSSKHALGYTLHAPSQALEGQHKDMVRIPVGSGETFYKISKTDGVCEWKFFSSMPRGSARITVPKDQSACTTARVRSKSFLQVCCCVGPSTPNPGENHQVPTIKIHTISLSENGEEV
The experiment can be described thus: Antagonistic activity against alpha 1A/1L receptor was assessed in a rabbit bladder neck functional assay. Conditions: read-out: pA2 (converted).

Experiment [3] deals with T3, Alpha-1A adrenergic receptor (Bos taurus, UniProt P18130).
T3 sequence (P18130 whole entry): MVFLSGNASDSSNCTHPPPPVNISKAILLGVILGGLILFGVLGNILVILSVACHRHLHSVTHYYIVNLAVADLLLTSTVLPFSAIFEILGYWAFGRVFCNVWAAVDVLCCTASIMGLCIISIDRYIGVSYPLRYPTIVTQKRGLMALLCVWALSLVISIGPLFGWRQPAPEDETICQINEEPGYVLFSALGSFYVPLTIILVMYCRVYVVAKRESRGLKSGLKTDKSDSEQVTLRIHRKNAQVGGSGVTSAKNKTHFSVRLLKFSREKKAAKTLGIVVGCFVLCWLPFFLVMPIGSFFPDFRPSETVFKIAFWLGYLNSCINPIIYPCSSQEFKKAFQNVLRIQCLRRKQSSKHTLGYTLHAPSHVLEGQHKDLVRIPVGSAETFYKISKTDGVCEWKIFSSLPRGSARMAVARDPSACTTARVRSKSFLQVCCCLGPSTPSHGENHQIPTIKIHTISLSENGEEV
Put plainly: In vitro for the displacement of [3H]prazosin binding to bovine Alpha-1A adrenergic receptor. In general terms: Loss of bound radioactivity is the signal in a displacement assay; it reports binding, not function.

Structures are written as SMILES.

As to `COc1ccc(N2CCN(CCCNc3ncccc3C(=O)N(C)C)CC2)c(OC)c1`, the Kb was 1000 nM in experiment [1] and 31.6 nM in experiment [2].
The term Ki denotes a measure of affinity in units of concentration, obtained from inhibition or displacement. A low value points to tighter binding. As to `COc1ccccc1N1CCN(CCCNc2ncccc2C(=O)N2CCCC2)CC1`, the Kb in experiment [1] was 20 nM. This molecule also showed an inhibition constant Ki in experiment [3] of 0.794 nM.
In the case of `CN(C)C(=O)c1cnc2c(Cl)cccc2c1NCCCN1CCN(c2ccccc2OCC(F)(F)F)CC1`, the values for the Kb in experiment [1] and in experiment [2] were 126 nM and 0.794 nM, respectively.
For `CN(C)C(=O)c1cccnc1NCCCN1CCN(c2ccccc2C(F)(F)F)CC1` the same measures were 316 nM and 12.6 nM.
`COc1ccccc1N1CCN(CCCNc2ncc(O)cc2C(=O)N(C)C)CC1`: the Kb was 10 nM in experiment [1] and 2 nM in experiment [2].
For `CC(C)c1ccccc1N1CCN(CCCNc2ncccc2C(=O)N(C)C)CC1` the same measures were 63.1 nM and 0.398 nM.
For `COc1cc(F)ccc1N1CCN(CCCNc2c(C(=O)N(C)C)cnc3c2nc(C)n3C)CC1` the same measures were 79.4 nM and 0.631 nM.
For `COc1ccccc1N1CCN(CCCNc2ncc(C#N)cc2C(=O)N(C)C)CC1` the same measures were 20 nM and 0.794 nM.
Turning to `CN(C)C(=O)c1cccnc1NCCCN1CCN(c2ccccc2Cc2ccccc2)CC1`, the results for the Kb in experiment [1] and in experiment [2] were 79.4 nM and 6.31 nM, respectively.
`COc1cc(F)ccc1N1CCN(CCCNc2c(C(=O)N(C)C)cnc3c(C(N)=O)cccc23)CC1`: the Kb in experiment [1] was 158 nM; in experiment [2], 0.501 nM.
Take `CCOc1ccccc1OCCNC1CCN(c2ncccc2C(=O)N(C)C)CC1`: the Kb in experiment [1] was 15.8 nM. The molecule further had a Ki in experiment [3] of 3.16 nM.
Take `CCOc1ccccc1N1CCN(CCCNc2ncccc2C(=O)N(C)C)CC1`: the Kb in experiment [1] was 7.94 nM; in experiment [2], 0.501 nM.
As for `COc1ccccc1N1CCN(CCC(=O)Nc2ccccc2C(=O)N(C)C)CC1`, the Kb in experiment [1] was 63.1 nM. Affinity in experiment [3] was put at a Ki of 1.58 nM.
Regarding `CN(C)C(=O)c1cccnc1NCCCN1CCN(c2ccccc2OCC(C)(C)C)CC1`, the Kb in experiment [1] was 50.1 nM. Besides, in experiment [3], the Ki is 0.794 nM.
As for `CN(C)C(=O)c1cccnc1NCCCN1CCN(c2ccccc2C#N)CC1`, the values for the Kb in experiment [1] and in experiment [2] were 10 nM and 2 nM, respectively.
The matching figures for `COc1cc(F)ccc1N1CCN(CCCNc2c(C(=O)N(C)C)cnc3nc(C)ccc23)CC1`: 631 nM and 1.26 nM.
The matching figures for `Cc1nn(C)c2ncc(C(=O)N(C)C)c(NCCCN3CCN(c4ccc(F)cc4-c4ncco4)CC3)c12`: 200 nM and 0.126 nM.
For `CSc1ccccc1N1CCN(CCCNc2ncccc2C(=O)N(C)C)CC1` the same measures were 31.6 nM and 0.631 nM.
In the case of `Cc1ccc(N(CC2=NCCN2)c2cccc(O)c2)cc1` [PHENTOLAMINE], the Kb in experiment [2] is 6.31 nM. In experiment [3], this molecule had a Ki of 0.794 nM.
As for `CN(C)C(=O)c1cccnc1NCCCN1CCN(c2ccccc2OCC(F)(F)F)CC1`, the results for the Kb in experiment [1] and in experiment [2] were 15.8 nM and 0.1 nM, respectively.
For `COc1ccccc1N1CCN(CCCNc2cccc(C)c2C(=O)N(C)C)CC1` the same measures were 63.1 nM and 3.16 nM.
With `COc1cc(F)ccc1N1CCN(CCCNc2c(C(=O)N(C)C)cnc3c(C#N)cccc23)CC1`, the figures for the Kb in experiment [1] and in experiment [2] were 398 nM and 1.26 nM, respectively.
On to `COc1ccccc1N1CCN(CCCOc2ccccc2C(=O)N(C)C)CC1`, for which the Kb in experiment [1] is 31.6 nM; in experiment [2] it was 3.98 nM.
`Cc1ccc(N2CCN(CCCNc3ncccc3C(=O)N(C)C)CC2)c(-n2cccc2)c1`: the Kb in experiment [1] is 12.6 nM; in experiment [2] it was 0.02 nM.
The matching figures for `COc1cc(C)ccc1N1CCN(CCCNc2ncccc2C(=O)N(C)C)CC1`: 39.8 nM and 0.794 nM.
For `COc1ccccc1N1CCN(CCCSc2ccccc2C(=O)N(C)C)CC1` the same measures were 12.6 nM and 2 nM.
For `Cc1noc2ncc(C(=O)N(C)C)c(NCCCN3CCN(c4ccccc4OCC(F)(F)F)CC3)c12` the same measures were 79.4 nM and 1.58 nM.
For the molecule `CN(C)C(=O)c1cccnc1NCCCN1CCN(c2ccccc2OC(F)(F)F)CC1`, the results for the Kb in experiment [1] and in experiment [2] were 100 nM and 3.16 nM, respectively.
The matching figures for `COc1cc(F)ccc1N1CCN(CCCNc2c(C(=O)N(C)C)c[nH]c3ccn[n+]2-3)CC1`: 100 nM and 0.631 nM.
For the molecule `Cc1cnccc1N1CCN(CCCNc2ncccc2C(=O)N(C)C)CC1`, the Kb in experiment [2] is 200 nM.
Consider `Cc1cccc(C)c1N1CCN(CCCNc2ncccc2C(=O)N(C)C)CC1`, for which, in experiment [3], the affinity, expressed as Ki, was 7.94 nM.
Take `COc1ccccc1N1CCN(CCCNc2ccc(C(=O)N(C)C)cn2)CC1`: the Kb in experiment [1] was 31.6 nM; in experiment [2] it was 25.1 nM.
For `COc1cc(O)ccc1N1CCN(CCCNc2ncccc2C(=O)N(C)C)CC1` the same measures were 79.4 nM and 12.6 nM.
The matching figures for `COc1ccccc1N1CCN(CCCNc2ncncc2C(=O)N(C)C)CC1`: 50.1 nM and 3.98 nM.
For `COc1ccccc1N1CCN(CCCNc2ccccc2C(=O)c2ccccc2)CC1` the same measures were 10 nM and 31.6 nM.
With `COc1ccccc1N1CCN(CCCNc2ccc(C)cc2C(=O)N(C)C)CC1`, the Kb in experiment [1] is 20 nM; in experiment [2], 0.501 nM.
For `CN(C)C(=O)c1cccnc1N1CCC(NCCOc2ccccc2-c2cncnc2)CC1` the same measures were 2510 nM and 20 nM.
Consider `COc1ccccc1N1CCN(CCCNc2ncccc2C(N)=O)CC1`, for which the Kb in experiment [1] is 10 nM. The same molecule showed a Ki in experiment [3] of 0.126 nM.
Consider `COc1cc(F)ccc1N1CCN(CCCNc2c(C(=O)N(C)C)c[nH]c3c(Cl)cn[n+]2-3)CC1`, for which the results for the Kb in experiment [1] and in experiment [2] were 158 nM and 0.794 nM, respectively.
For `CNC(=O)c1cnc2c(c(C)nn2C)c1NCCCN1CCN(c2ccccc2OCC(F)(F)F)CC1` the same measures were 3.98 nM and 0.1 nM.
Regarding `CC(C)(Cc1c[nH]c2ccc(Cl)cc12)NCCOc1ccccc1OCC1CC1`, in experiment [2], the Kb is 50.1 nM. This molecule also had a Ki in experiment [3] of 0.794 nM.
For `CN(C)C(=O)c1cccnc1NCCCN1CCN(c2ccccc2O)CC1`, the Kb in experiment [1] is 63.1 nM; in experiment [2] it was 5.01 nM.
Regarding `COc1ccccc1N1CCN(CCCNc2ncccc2C(=O)C(C)(C)C)CC1`, in experiment [1], the Kb is 6.31 nM. In experiment [3], the inhibitory constant (Ki) was 0.398 nM.
In the case of `COc1ccccc1N1CCN(CCCNc2ncccc2C(=O)C2CC2)CC1`, the Kb in experiment [1] was 2 nM; in experiment [2], 0.501 nM.
For `CN(C)C(=O)c1cccnc1NCCCN1CCN(c2ccccc2C2CC2)CC1` the same measures were 63.1 nM and 0.631 nM.
The matching figures for `CN(C)C(=O)c1cnc2ccccc2c1NCCCN1CCN(c2ccccc2OCC(F)(F)F)CC1`: 100 nM and 3.98 nM.
In the case of `COc1ccccc1N1CCN(CCCNc2ccncc2C(=O)N(C(C)C)C(C)C)CC1`, the Kb in experiment [1] was 251 nM. For the same molecule, in experiment [3], the Ki is 1.58 nM.
As to `CN(C)C(=O)c1cccnc1NCCCN1CCN(c2ccccc2-c2ncco2)CC1`, the Kb in experiment [1] was 25.1 nM; in experiment [2], 0.316 nM.
For `CNC(=O)c1cccnc1NCCCN1CCN(c2ccccc2OC)CC1` the same measures were 3.16 nM and 1 nM.
For `CN(C)C(=O)c1cnc2c(c(C(C)(C)C)nn2C)c1NCCCN1CCN(c2ccccc2OCC(F)(F)F)CC1` the same measures were 63.1 nM and 2.51 nM.
The matching figures for `COc1cc(F)ccc1N1CCN(CCCNc2c(C(=O)N(C)C)cnc3c(C)cccc23)CC1`: 316 nM and 7.94 nM.
With `CCCc1ccccc1N1CCN(CCCNc2ncccc2C(=O)N(C)C)CC1`, the Kb in experiment [1] is 31.6 nM; in experiment [2] it was 0.2 nM.
